ChEMBL document CHEMBL4431315, “Jatrophane Diterpenoids as Modulators of P-Glycoprotein-Dependent Multidrug Resistance (MDR): Advances of Structure-Activity Relationships and Discovery of Promising MDR Reversal Agents” (J Med Chem, 2016)

What was measured:
[1] = target: T1, ATP-dependent translocase ABCB1 (Homo sapiens, UniProt P08183); test: Inhibition of P-gp mediated efflux in adriamycin-resistant human HepG2 cells assessed as intracellular rhodamine-123 accumulation at 10 uM incubated in dark condition for 90 mins by flow cytometry relative to control; format: cell-based
Procedure, shortened: (§1)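 HepG2/ADR cells seeded at 5 × 10^5/well and given compound plus 10 μM Rho123 in the dark at 37 °C for 90 min. Cells washed twice in ice-cold PBS, resuspended in PBS, read by flow cytometry in FL1 (Em 525 nm). Fold of control = (treated fluorescence − background)/(Rho123-only fluorescence − background).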

HepG2 = test: Cytotoxicity against adriamycin-resistant human HepG2 cells assessed as inhibition of cell proliferation after 48 hrs by MTT assay; format: functional, cell-based; details: HepG2, 48 h
Procedure, shortened: (§2)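 Seeded at 5 × 10^3 cells/well with graded compound levels, DMSO as negative control, 48 h. MTT added for 4 h, formazan dissolved in DMSO, OD read at 570 nm (reference 630 nm). IC50 by nonlinear regression; triplicate samples.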

NCI/ADR-RES = test: Intrinsic cytotoxicity against human MCF7/ADR cells assessed as inhibition of cell proliferation after 48 hrs by MTT assay; format: cell-based; procedure, shortened: as §2
[2] = Cytotoxicity against HLF cells assessed as inhibition of cell proliferation after 48 hrs by MTT assay; format: cell-based; details: Homo sapiens; procedure, shortened: as §2
[3] = target: T1, ATP-dependent translocase ABCB1; test: Inhibition of P-gp mediated efflux in adriamycin-resistant human HepG2 cells assessed as intracellular rhodamine-123 accumulation at 0.125 to 10 uM incubated in dark condition for 90 mins by flow cytometry; format: cell-based; procedure, shortened: as §1
[4] = target: T1, ATP-dependent translocase ABCB1; test: Inhibition of P-gp mediated efflux in adriamycin-resistant human HepG2 cells assessed as intracellular rhodamine-123 accumulation at 1 uM incubated in dark condition for 90 mins by flow cytometry; format: cell-based; procedure, shortened: as §1
[5] = Metabolic stability in Sprague-Dawley rat liver microsomes assessed as rate constant at 100 uM by HPLC-UV analysis; format: ADME, Microsome
Procedure, shortened: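 Rat liver microsomes at 1 mg protein/mL final, compound at 100 μM final (from a 10 mM CH3CN stock), in 100 mM PBS with 3.0 mM MgCl2 and 1.0 mM NADPH, pH 7.4, 37 °C. Sampled at 0 to 180 min and stopped with ice-cold CH3CN. Control run without NADPH. Centrifuged supernatants analysed by HPLC-UV; three independent experiments in triplicate.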

[6] = target: T1, ATP-dependent translocase ABCB1; test: Inhibition of P-gp mediated efflux in adriamycin-resistant human HepG2 cells assessed as intracellular rhodamine-123 accumulation at 2 uM incubated in dark condition for 90 mins by flow cytometry relative to control; format: cell-based; procedure, shortened: as §1
[7] = target: T1, ATP-dependent translocase ABCB1; test: Inhibition of P-gp mediated efflux in adriamycin-resistant human HepG2 cells assessed as intracellular rhodamine-123 accumulation at 0.125 uM incubated in dark condition for 90 mins by flow cytometry relative to control; format: cell-based; procedure, shortened: as §1
[8] = Half life in Sprague-Dawley rat liver microsomes at 100 uM by HPLC-UV analysis; format: ADME, Microsome

T1 sequence (P08183 whole entry): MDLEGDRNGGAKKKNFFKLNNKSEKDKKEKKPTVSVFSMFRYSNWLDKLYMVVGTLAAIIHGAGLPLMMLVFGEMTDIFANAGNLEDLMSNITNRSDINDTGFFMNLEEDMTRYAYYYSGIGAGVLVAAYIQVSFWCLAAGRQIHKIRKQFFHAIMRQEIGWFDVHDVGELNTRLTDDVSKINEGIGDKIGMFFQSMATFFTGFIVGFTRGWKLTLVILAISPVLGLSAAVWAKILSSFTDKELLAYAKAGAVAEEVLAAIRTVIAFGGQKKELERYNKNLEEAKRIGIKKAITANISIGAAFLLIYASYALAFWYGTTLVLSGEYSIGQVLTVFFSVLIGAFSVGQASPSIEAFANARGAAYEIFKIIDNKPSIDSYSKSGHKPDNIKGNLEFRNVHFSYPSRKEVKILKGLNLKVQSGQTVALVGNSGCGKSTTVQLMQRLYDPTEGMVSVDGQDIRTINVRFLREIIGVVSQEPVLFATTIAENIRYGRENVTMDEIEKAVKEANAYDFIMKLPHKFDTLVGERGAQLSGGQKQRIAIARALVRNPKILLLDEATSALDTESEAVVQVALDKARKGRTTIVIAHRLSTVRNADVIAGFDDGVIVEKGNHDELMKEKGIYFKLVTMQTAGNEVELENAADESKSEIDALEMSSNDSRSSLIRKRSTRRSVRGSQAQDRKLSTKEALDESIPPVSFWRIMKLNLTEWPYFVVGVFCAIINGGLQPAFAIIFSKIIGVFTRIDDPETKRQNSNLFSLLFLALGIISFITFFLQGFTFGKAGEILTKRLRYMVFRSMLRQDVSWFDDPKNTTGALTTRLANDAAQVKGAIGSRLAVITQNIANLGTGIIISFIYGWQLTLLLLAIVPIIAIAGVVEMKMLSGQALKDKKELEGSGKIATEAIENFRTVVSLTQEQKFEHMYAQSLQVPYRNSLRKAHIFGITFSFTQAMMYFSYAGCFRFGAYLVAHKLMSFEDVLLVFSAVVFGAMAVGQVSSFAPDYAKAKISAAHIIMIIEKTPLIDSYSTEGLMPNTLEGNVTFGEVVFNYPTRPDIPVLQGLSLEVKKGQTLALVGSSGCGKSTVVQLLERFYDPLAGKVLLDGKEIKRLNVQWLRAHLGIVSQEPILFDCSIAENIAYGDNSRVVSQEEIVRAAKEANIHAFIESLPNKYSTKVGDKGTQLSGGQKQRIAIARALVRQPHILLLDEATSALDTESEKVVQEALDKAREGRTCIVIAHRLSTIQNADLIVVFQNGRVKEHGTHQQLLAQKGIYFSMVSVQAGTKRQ

CC(=O)O[C@@H]1C[C@@H](OC(=O)c2ccccc2)/C(C)=C/[C@H]2[C@@H](OC(=O)c3ccccc3)[C@@H](C)[C@H](OS(=O)(=O)c3ccc(C)cc3)[C@]2(OC(C)=O)[C@H](O)[C@](C)(O)/C=C/C1(C)C
INH [1]: Active
IC50 (HepG2): > 150 µM
IC50 (NCI/ADR-RES): > 150 µM
IC50 [2]: > 100 µM

C/C1=C\[C@H]2[C@@H](OC(=O)c3ccccc3)[C@@H](C)[C@H](O)[C@]2(O)[C@H](O)[C@](C)(O)/C=C/C(C)(C)[C@H](O)C[C@H]1OC(=O)c1ccccc1
INH [3]: Not Active

CC(=O)O[C@@H]1C[C@@H](OC(C)=O)C(C)(C)/C=C/[C@@](C)(O)[C@@H](O)[C@@]2(OC(C)=O)[C@@H](O)[C@H](C)[C@H](OC(=O)c3ccccc3)[C@@H]2/C=C/1C
INH [1]: Active

C/C1=C\[C@H]2[C@@H](O)[C@@H](C)[C@H](O)[C@]2(O)[C@H](O)[C@](C)(O)/C=C/C(C)(C)[C@H](O)C[C@H]1O
INH [3]: Not Active

CC(=O)O[C@@H]1C[C@@H](OC(=O)c2ccccc2)/C(C)=C/[C@H]2[C@@H](OC(=O)c3ccccc3)[C@@H](C)[C@H](OC(=O)c3ccc(Br)cc3)[C@]2(OC(C)=O)[C@H](O)[C@](C)(O)/C=C/C1(C)C
INH [1]: Active
IC50 (HepG2): 81.3 µM
IC50 (NCI/ADR-RES): > 150 µM

CC(=O)O/C1=C(\C)[C@H]2O[C@](C)([C@@H](OC(C)=O)[C@]3(OC(C)=O)[C@@H]2[C@@H](OC(=O)c2ccccc2)[C@@H](C)[C@@H]3OC(C)=O)[C@H]2O[C@@H]2C(C)(C)[C@H](OC(C)=O)[C@H]1OC(C)=O
INH [4]: Active
FC [1]: 3.65
IC50 (HepG2): 130 µM
IC50 (NCI/ADR-RES): 55.6 µM

COc1ccc(CCN(C)CCCC(C#N)(c2ccc(OC)c(OC)c2)C(C)C)cc1OC (stereo not given)
k el at 100 µM [5]: 0.000392 s⁻¹

CC(=O)O/C1=C(\C)[C@H]2O[C@@](C)([C@@H](OC(C)=O)CC(C)(C)[C@H](OC(C)=O)[C@H]1OC(C)=O)[C@@H](OC(C)=O)[C@]1(OC(C)=O)[C@@H]2[C@@H](OC(=O)c2ccccc2)[C@@H](C)[C@@H]1OC(C)=O
FC [6]: 3.07
FC [7]: 1.81
INH [4]: Active
IC50 (HepG2): > 150 µM
IC50 (NCI/ADR-RES): > 150 µM

CC(=O)O/C1=C(\C)[C@@H](O)[C@H]2[C@@H](OC(=O)c3ccccc3)[C@@H](C)[C@H](OC(C)=O)[C@]2(OC(C)=O)[C@H](OC(C)=O)/C(C)=C/CC(C)(C)[C@H](OC(C)=O)[C@H]1OC(C)=O
INH [1]: Active

CC(=O)O[C@@H]1C[C@@H](OC(=O)c2ccccc2)/C(C)=C/[C@H]2[C@@H](OC(=O)c3ccccc3)[C@@H](C)[C@H](OC(=O)c3ccccc3)[C@]2(OC(C)=O)[C@H](O)[C@](C)(O)/C=C/C1(C)C
INH [4]: Active
INH [1]: Active
IC50 (HepG2): > 150 µM
IC50 (NCI/ADR-RES): 64.2 µM

CC(=O)O[C@@H]1C[C@@H](OC(=O)c2ccccc2)/C(C)=C/[C@H]2[C@@H](OC(=O)c3ccccc3)[C@@H](C)[C@H](O)[C@]2(OC(C)=O)[C@H](OC(C)=O)[C@](C)(O)/C=C/C1(C)C
INH [1]: Active

COc1cc2c(cc1OC)CN(CCc1ccc(NC(=O)c3cc(OC)c(OC)cc3NC(=O)c3cnc4ccccc4c3)cc1)CC2
FC [6]: 2.97
FC [7]: 1.04
INH [4]: Not Active
INH [1]: Active
IC50 (HepG2): 37.2 µM
IC50 (NCI/ADR-RES): 13.1 µM
IC50 [2]: 16.7 µM
half-life at 100 µM [8]: 3.5 h
k el at 100 µM [5]: 5.5e-05 s⁻¹

CC(=O)O[C@@H]1[C@@H](OC(C)=O)C(=O)/C(C)=C/[C@H]2[C@@H](OC(=O)c3ccccc3)[C@@H](C)[C@H](OC(C)=O)[C@]2(OC(C)=O)[C@H](OC(C)=O)[C@]2(C)O[C@H]2CC1(C)C
INH [1]: Active

CC(=O)O[C@@H]1C[C@@H](OC(=O)c2ccccc2)/C(C)=C/[C@H]2[C@@H](OC(=O)c3ccccc3)[C@@H](C)[C@H](OC(=O)c3ccco3)[C@]2(OC(C)=O)[C@H](O)[C@](C)(O)/C=C/C1(C)C
INH [1]: Active
IC50 (HepG2): > 150 µM
IC50 (NCI/ADR-RES): > 150 µM

C[C@]12CC[C@H]3[C@@H](CCC4=CC(=O)CC[C@@]43C)[C@@H]1CC[C@@H]2O [TESTOSTERONE]
k el at 100 µM [5]: 0.00444 s⁻¹

CC(=O)O[C@@H]1C[C@@H](OC(=O)c2ccccc2)/C(C)=C/[C@H]2[C@@H](OC(=O)c3ccccc3)[C@@H](C)[C@H](O)[C@]2(OC(C)=O)[C@H](O)[C@](C)(O)/C=C/C1(C)C
FC [6]: 2.8
FC [7]: 1.32
INH [4]: Active
INH [1]: Active
IC50 (HepG2): > 150 µM
IC50 (NCI/ADR-RES): > 150 µM

CC(=O)O[C@@H]1C[C@@H](OC(=O)c2ccccc2)/C(C)=C/[C@H]2[C@@H](OC(=O)c3ccccc3)[C@@H](C)[C@H](OC(C)=O)[C@]2(OC(C)=O)C(=O)[C@](C)(O)/C=C/C1(C)C
INH [1]: Active
IC50 (HepG2): > 150 µM
IC50 (NCI/ADR-RES): > 150 µM
IC50 [2]: > 100 µM

CC(=O)O[C@@H]1[C@@H](OC(C)=O)C(=O)/C(C)=C/[C@H]2[C@@H](OC(=O)c3ccccc3)[C@@H](C)[C@H](OC(C)=O)[C@]2(OC(C)=O)[C@H](OC(C)=O)/C(C)=C/CC1(C)C
INH [1]: Active

CC(=O)O[C@@H]1[C@@H](O)C(=O)/C(C)=C/C2=C[C@@H](C)[C@H](O)[C@]2(OC(C)=O)[C@H](O)/C(C)=C/CC1(C)C
INH [3]: Not Active

CC(=O)O[C@@H]1C[C@@H](OC(=O)c2ccccc2)/C(C)=C/[C@H]2[C@@H](OC(=O)c3ccccc3)[C@@H](C)[C@H](O)[C@]2(O)[C@H](O)[C@](C)(O)/C=C/C1(C)C
INH [1]: Active

C/C1=C\[C@H]2[C@@H](OC(=O)c3ccccc3)[C@@H](C)[C@H](O)[C@]2(O)[C@H](O)[C@](C)(O)/C=C/C(C)(C)[C@H](O)C[C@H]1O
INH [3]: Not Active

CC(=O)O[C@@H]1[C@@H](OC(C)=O)C(C)(C)C/C=C(\C)[C@@H](OC(C)=O)[C@]2(OC(C)=O)[C@@H](/C=C(\C)[C@@H]1OC(C)=O)[C@@H](OC(=O)c1ccccc1)[C@@H](C)[C@@H]2OC(C)=O
INH [1]: Active

CC(=O)O/C1=C(\C)C(=O)[C@H]2[C@@H](OC(=O)c3ccccc3)[C@@H](C)[C@H](OC(C)=O)[C@]2(OC(C)=O)[C@H](OC(C)=O)/C(C)=C/CC(C)(C)[C@H](OC(C)=O)[C@H]1OC(C)=O
INH [4]: Active
INH [1]: Active

CC(=O)O[C@@H]1C[C@@H](O)/C(C)=C/[C@H]2[C@@H](OC(=O)c3ccccc3)[C@@H](C)[C@H](O)[C@]2(OC(C)=O)[C@H](OC(=O)c2ccccc2)[C@](C)(O)/C=C/C1(C)C
INH [1]: Active

CC(=O)O[C@@H]1C[C@@H](OC(=O)c2ccccc2)/C(C)=C/[C@H]2[C@@H](OC(=O)c3ccccc3)[C@@H](C)[C@H](OC(C)=O)[C@]2(OC(C)=O)[C@H](O)[C@](C)(O)/C=C/C1(C)C
INH [1]: Active
IC50 (HepG2): 93.3 µM
IC50 (NCI/ADR-RES): > 150 µM

CC(=O)O/C1=C(\C)[C@@H](O)[C@H]2[C@@H](OC(=O)c3ccccc3)[C@@H](C)[C@H](O)[C@]2(O)[C@H](O)/C(C)=C/CC(C)(C)[C@H](OC(C)=O)[C@H]1OC(C)=O
INH [3]: Not Active

CC(=O)O[C@@H]1[C@@H](O)C(=O)/C(C)=C/C2=C[C@@H](C)[C@H](OC(C)=O)[C@]2(OC(C)=O)[C@H](OC(C)=O)/C(C)=C/CC1(C)C
INH [3]: Not Active

CC(=O)O[C@@H]1C[C@@H](OC(=O)c2ccccc2)/C(C)=C/[C@H]2[C@@H](OC(=O)c3ccccc3)[C@@H](C)[C@H](OC(=O)c3cccs3)[C@]2(OC(C)=O)[C@H](O)[C@](C)(O)/C=C/C1(C)C
INH [1]: Active
IC50 (HepG2): > 150 µM
IC50 (NCI/ADR-RES): > 150 µM

CC(=O)O[C@@H]1[C@@H](OC(C)=O)C(=O)/C(C)=C/C2=C[C@@H](C)[C@H](OC(C)=O)[C@]2(OC(C)=O)[C@H](OC(C)=O)/C(C)=C/CC1(C)C
INH [3]: Not Active

CC(=O)O/C1=C(\C)[C@@H](O)[C@H]2[C@@H](OC(=O)c3ccccc3)[C@@H](C)[C@H](OC(=O)c3ccccc3)[C@]2(OC(C)=O)[C@H](OC(C)=O)/C(C)=C/CC(C)(C)[C@H](OC(C)=O)[C@H]1OC(C)=O
FC [6]: 2.78
FC [7]: 1.37
INH [4]: Active
INH [1]: Active
IC50 (HepG2): > 150 µM
IC50 (NCI/ADR-RES): > 150 µM

CC(=O)O[C@@H]1CC(=O)/C(C)=C/[C@H]2C=C(C)C(=O)[C@]2(OC(C)=O)[C@H](O)[C@](C)(O)/C=C/C1(C)C
INH [3]: Not Active

CC(=O)O[C@@H]1C[C@@H](O)/C(C)=C/[C@H]2[C@@H](OC(=O)c3ccccc3)[C@@H](C)[C@H](O)[C@]2(OC(C)=O)[C@H](O)[C@](C)(O)/C=C/C1(C)C
INH [3]: Not Active
